Key:
Plasmodium falciparum [1] = assay: Inhibition of Plasmodium falciparum protein farnesyltransferase at 50 nM by scintillation proximity assay
Plasmodium falciparum [2] = assay: Inhibition of Plasmodium falciparum protein farnesyltransferase at 5 nM by scintillation proximity assay
Plasmodium falciparum [3] = assay: Inhibition of Plasmodium falciparum protein farnesyltransferase at 0.5 nM by scintillation proximity assay
Plasmodium falciparum [4] = assay: Antimalarial activity against Plasmodium falciparum K1; type: functional; details: Plasmodium falciparum, K1; read-out: ED50 (the source's name)
Outline: (§1)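 Asynchronous culture in type A+ erythrocytes at 0.5% parasitemia and 0.5% hematocrit, grown in RPMI-1640 with 20% heat-inactivated human A+ plasma. Compound was serially diluted from a top final 5 µM, with DMSO vehicle as 100% growth. Plates ran 48 h at 37 °C under 5% CO2/5% O2/90% N2, then [3H]-hypoxanthine (0.3 µCi) for 24 h. Filter-harvested counts were corrected for the uninfected-RBC background. ED50 by linear regression; duplicates averaged.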

Plasmodium falciparum [5] = assay: Antimalarial activity against Plasmodium falciparum 3D7; type: functional; details: Plasmodium falciparum, 3D7; read-out: ED50 (the source's name); outline: as §1

Compound	inhibition (Plasmodium falciparum [1])	inhibition (Plasmodium falciparum [2])	inhibition (Plasmodium falciparum [3])	EC50 (Plasmodium falciparum [4])	EC50 (Plasmodium falciparum [5])
COC(=O)N1CCC(CN(C2Cc3cc(C#N)ccc3N(Cc3cncn3C)C2)S(=O)(=O)c2cccc3ccccc23)CC1 (stereo not given)	88%	39%	2%	1700 nM	550 nM
Cn1cnc(S(=O)(=O)N(CC(=O)NC(C)(C)C)C2Cc3cc(C(=O)NC(C)(C)C)ccc3N(Cc3cncn3C)C2)c1 (stereo not given)	25%	0%	4%	> 5000 nM	> 5000 nM
Cn1cncc1CN1CC(N(CC(=O)O)S(=O)(=O)c2ccccn2)Cc2cc(C#N)ccc21 (stereo not given)	81%	33%	6%	2600 nM	2100 nM
CC(=O)N(Cc1ccccc1F)C1Cc2cc(C#N)ccc2N(Cc2cncn2C)C1 (stereo not given)	43%	1%	0%	730 nM	650 nM
COC(=O)N1CCC(CN(C2Cc3cc(C#N)ccc3N(S(=O)(=O)c3cncn3C)C2)S(=O)(=O)c2ccccn2)CC1 (stereo not given)	0%	0%	0%	3200 nM	> 5000 nM
Cn1cncc1CN1CC(N(CCCNC(=O)OC(C)(C)C)S(=O)(=O)c2ccccn2)Cc2cc(C#N)ccc21 (stereo not given)	97%	70%	9%	75 nM	133 nM
CCCS(=O)(=O)N(Cc1ccccc1F)C1Cc2cc(C#N)ccc2N(Cc2cncn2C)C1 (stereo not given)	41%	16%	11%	3050 nM	1200 nM
Cn1cncc1CN1CC(N(CC2CCN(C(=O)N3CCCC3)CC2)S(=O)(=O)c2ccccn2)Cc2cc(C#N)ccc21 (stereo not given)	99%	31%	91%	65 nM	35 nM
Cc1cc(=O)n(CCCCN(C2Cc3cc(C#N)ccc3N(Cc3cncn3C)C2)S(=O)(=O)c2ccccn2)c(=O)n1C (stereo not given)	90%	51%	0%	200 nM	350 nM
Cn1cnc(CN2CC(N(CCS(C)(=O)=O)S(=O)(=O)c3cn(C)cn3)Cc3cc(-c4ccccc4)ccc32)c1 (stereo not given)	99%	91%	29%	700 nM	400 nM
Cn1cncc1CN1CC(N(Cc2ccc(S(C)(=O)=O)cc2)S(=O)(=O)c2ccccn2)Cc2cc(C#N)ccc21 (stereo not given)	96%	84%	49%	405 nM	210 nM
Cn1cncc1CN1CC(N(CC2CCN(C(=O)OCc3ccccc3)CC2)S(=O)(=O)c2ccccn2)Cc2cc(C#N)ccc21 (stereo not given)	98%	13%	66%	650 nM	550 nM
Cn1cnc(CN2CC(N(CC(=O)NC(C)(C)C)S(=O)(=O)c3cn(C)cn3)Cc3cc(-c4ccccc4)ccc32)c1 (stereo not given)	97%	73%	23%	395 nM	381 nM

More lines, now with the values ahead:

inhibition (Plasmodium falciparum [1])	inhibition (Plasmodium falciparum [2])	inhibition (Plasmodium falciparum [3])	EC50 (Plasmodium falciparum [4])	EC50 (Plasmodium falciparum [5])	Compound
2%	0%	0%	> 5000 nM	> 5000 nM	Cn1cnc(CN2CC(N(CC(=O)NC(C)(C)C)S(C)(=O)=O)Cc3cc(-c4ccccc4)ccc32)c1 (stereo not given)
94%	14%	62%	200 nM	140 nM	Cn1cncc1CN1CC(N(CC2CCN(C(=O)N3CCCCC3)CC2)S(=O)(=O)c2ccccn2)Cc2cc(C#N)ccc21 (stereo not given)
11%	5%	1%	3600 nM	2600 nM	CCOc1ccccc1CN(C1Cc2cc(C#N)ccc2N(Cc2cncn2C)C1)S(=O)(=O)c1cn(C)cn1 (stereo not given)
0%	3%	2%	> 5000 nM	> 5000 nM	Cc1nc(C)c(S(=O)(=O)N(CC(=O)NC(C)(C)C)C2Cc3cc(C#N)ccc3N(Cc3cncn3C)C2)s1 (stereo not given)
90%	47%	14%	400 nM	510 nM	COC(=O)NCCN(C1Cc2cc(C#N)ccc2N(Cc2cncn2C)C1)S(=O)(=O)c1ccccn1 (stereo not given)
32%	0%	0%	350 nM	450 nM	CC(C)OC(=O)N1CCC(CN(C2Cc3cc(-c4ccccc4)ccc3N(Cc3cn(C)cn3)C2)S(=O)(=O)c2cn(C)cn2)CC1 (stereo not given)
97%	95%	54%	4.5 nM	9 nM	COC(=O)N1CCC(CN(C2Cc3cc(C#N)ccc3N(Cc3cncn3C)C2)S(=O)(=O)c2cn(C)cn2)CC1 (stereo not given)
100%	38%	93%	45 nM	65 nM	CC(C)NC(=O)N1CCC(CN(C2Cc3cc(C#N)ccc3N(Cc3cncn3C)C2)S(=O)(=O)c2ccccn2)CC1 (stereo not given)
90%	58%	0%	3750 nM	3000 nM	Cn1cnc(S(=O)(=O)N(Cc2cc3nsnc3cc2Cl)C2Cc3cc(C#N)ccc3N(Cc3cncn3C)C2)c1 (stereo not given)
35%	12%	3%	3000 nM	3400 nM	COC(=O)N1CCC(CN(C2Cc3cc(C#N)ccc3N(Cc3cccnc3)C2)S(=O)(=O)c2ccccn2)CC1 (stereo not given)
90%	59%	15%	400 nM	230 nM	COC(=O)N(C)CCCCN(C1Cc2cc(C#N)ccc2N(Cc2cncn2C)C1)S(=O)(=O)c1ccccn1 (stereo not given)
99%	65%	0%	60 nM	87 nM	Cn1cnc(S(=O)(=O)N(CCN2CCCC2=O)C2Cc3cc(C#N)ccc3N(Cc3cncn3C)C2)c1 (stereo not given)
97%	78%	10%	3500 nM	2100 nM	Cn1cncc1CN1CC(N(Cc2ccc(S(C)(=O)=O)cc2)S(=O)(=O)c2ccc3c(c2)OCCCO3)Cc2cc(C#N)ccc21 (stereo not given)
80%	31%	14%	> 5000 nM	3500 nM	Cn1cnc(S(=O)(=O)NC2Cc3cc(-c4ccccc4)ccc3N(Cc3cncn3C)C2)c1 (stereo not given)
99%	98%	69%	< 20 nM	57 nM	Cn1cnc(S(=O)(=O)N(Cc2ccc(S(C)(=O)=O)cc2Cl)C2Cc3cc(C#N)ccc3N(Cc3cncn3C)C2)c1 (stereo not given)
60%	5%	5%	4600 nM	> 5000 nM	Cn1cnc(S(=O)(=O)N(CCCN)C2Cc3cc(C#N)ccc3N(Cc3cncn3C)C2)c1 (stereo not given)
92%	61%	10%	1900 nM	2300 nM	COC(=O)c1ccsc1S(=O)(=O)N(CC1CCN(C(=O)OC)CC1)C1Cc2cc(C#N)ccc2N(Cc2cncn2C)C1 (stereo not given)
97%	80%	24%	70 nM	55 nM	COC(=O)N1CCC(CN(C2Cc3cc(C#N)ccc3N(Cc3cncn3C)C2)S(=O)(=O)c2ccccc2Cl)CC1 (stereo not given)
